“And” between values parts separate entries of the source, which are not always exact repeats. Equal entries are not always repeated. Where two headings read alike, the source gives them in different places.
Experiments:
[1] = test system: chronic myeloid leukemia; settings: CP-CML patients; cited from earlier work
[2] = test system: acute myeloid leukemia; test: Clinical response in AML patients; type: in vivo, human; settings: 5 patients with AML
Summary of the method: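 Relapsed or refractory AML patients (ECOG ≤1) received oral drug daily in continuous 28-day cycles. Powder-in-capsule dosing ran from 57 mg QD up to 1200 mg QD, and tablets from 100 mg. Intra-patient dose escalation was allowed. Disease response was assessed locally every 3 cycles by standard criteria.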

[3] = test system: chronic myeloid leukemia; test: Clinical response in CML patients; type: in vivo, human
[4] = test system: TIE2; settings: cited from earlier work
[5] = test system: TRKB; settings: cited from earlier work
[6] = test system: TIE2; test: Plasma angiopoietin 2; type: in vivo, human; settings: Day 22 compared to baseline
[7] = Plasma pharmacokinetics after multiple oral doses; type: in vivo, human; settings: for Tmax: median Tmax
[8] = Human plasma protein binding; type: in vitro ADME
[9] = test system: BCR-ABL1 or FLT3; test: Ex vivo incubation of patient whole blood, phosphorylation of CRKL or FLT3; type: cell-based; settings: Homo sapiens, read-out: IC50 for inhibition of phosphorylation
Summary of the method: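 Predose screening whole blood from TKI-resistant CML or AML patients was incubated with test compound ex vivo. Mononuclear cells were then fixed and permeabilized. Phosphorylation of CRKL or FLT3 was measured, with pCRKL read by flow cytometry. IC50 for inhibition of phosphorylation was determined per evaluable sample.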

[10] = test system: c-ABL1; settings: cited from earlier work
[11] = test system: TRKA; settings: cited from earlier work
[12] = Phase 1 safety: adverse events; type: in vivo, human
Summary of the method: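 First-in-human, multicenter, single-arm oral study in 57 patients, given daily in 28-day cycles. Powder-in-capsule doses escalated from 57 mg QD to 1200 mg QD over 11 cohorts, doubling between the initial single-patient cohorts. Titration was accelerated 3+3, switching to standard 3+3 at grade ≥2 AEs. Tablet cohorts followed, up to 200 mg BID. AEs were graded by NCI CTC v3.0, and DLTs were assessed in cycle 1.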

[13] = type: in vivo, human
[14] = test system: BCR-ABL1 T315I; settings: cited from earlier work
[15] = test system: BCR-ABL1 or FLT3; test: Pharmacodynamics in dosed patients: pCRKL / pSTAT5 in blood cells; type: in vivo, human; settings: of 45 patients with evaluable samples
[16] = test system: T315I BCR-ABL1 mutation; settings: cited from earlier work

For COC(=O)C[C@](O)(CCCC(C)(C)O)C(=O)O[C@@H]1C(OC)=C[C@]23CCCN2CCc2cc4c(cc2[C@H]13)OCO4 [omacetaxine mepesuccinate], which cytogenetic responses [1] is on record?
Its cytogenetic responses is ~ 20%.

What does the source list for CNC(=O)c1cc(Oc2ccc(NC(=O)Nc3cc(C(C)(C)C)nn3-c3ccc4ncccc4c3)c(F)c2)ccn1 [rebastinib]?
AML patients with a response [2]: None; patients with complete cytogenetic response ([3]; T315I): 1 patients; patients with complete hematologic response ([3]; T315I): 4 patients; patients with major molecular response ([3]; T315I): 2 patients; patients with minor cytogenetic response ([3]; T315I): 3 patients; patients with minor hematologic response ([3]; T315I): 0 patients; patients with partial cytogenetic response ([3]; T315I): 1 patients; patients with partial hematologic response ([3]; T315I): 3 patients; patients with complete hematologic response ([3]; fifty evaluable): 8 patients; patients with minor hematologic response ([3]; fifty evaluable): 3 patients; patients with partial hematologic response ([3]; fifty evaluable): 4 patients; overall cytogenetic response rate of CML patients ([3]; human, in vivo): 21%; complete hematologic responses ([3]; in 40 evaluable CML patients): Eight; patients with complete cytogenetic response ([3]; of 37 evaluable): 2 patients; patients with cytogenetic response ([3]; of 37 evaluable): 8 patients; patients with minor cytogenetic response ([3]; of 37 evaluable): 4 patients; patients with partial cytogenetic response ([3]; of 37 evaluable): 2 patients; patients with molecular response (major molecular response) ([3]; of 40 evaluable): Four; IC50 [4]: 0.058 nM; IC50 [5]: 0.42 nM; patient samples with ANG2 increases [6]: 19/20; free drug in circulation ([7]; at 200 ng/mL, based on plasma protein binding): ~ 1.3 nM; Bioavailability, formulated tablets compared to unformulated capsules ([7]; human, plasma, oral): 3- to 4 fold; Exposure, tablets compared to PIC ([7]; human, plasma, oral): approximately 3 fold; half-life ([7]; human, plasma, oral): 12 to 15 h; initial distribution phase from Tmax ([7]; human, plasma, oral): 6–8 hours postdose; trough concentrations as % of Cmax ([7]; human, plasma, oral): 10–20%; Tmax ([7]; human, plasma, oral, PIC): 2 h; Tmax ([7]; human, plasma, oral, tablets): 1 to 1.5 h; Average plasma levels ([7]; ~1–4 hours postdose, 150 mg BID): 200 ng/mL and 360 nM; fraction unbound [8]: 0.0035; IC50 [9]: < 200 nM; IC50 [10]: 0.7 nM; IC50 [11]: 0.17 nM; patients with DLT in first cycle ([12]; 200 mg BID tablet): 2 n; patients with DLT in first cycle ([12]; 1200 mg QD PIC): 1 n; SAE muscular weakness ([12]; N=57): 4 patients; patients with AEs suggestive of nervous system disorders, any grade ([12]; N=57): 33%; patients with Grade 3 or 4 AE ([12]; N=57): 34 patients; patients with SAEs related to study treatment ([12]; N=57): 18 patients; patients with musculoskeletal disorders of all grades ([12]; N=57): 22 patients; patients with serious adverse events (SAEs) ([12]; N=57): 34 patients; patients with visual abnormalities ([12]; N=57): 19 patients; treatment-related SAE ([12]; dose levels below 300 mg BID (PIC) and 100 mg QD (tablet)): No treatment-related SAE; CML patients with AEs suggestive of potential ≥Grade 3 cardiomyopathy ([12]; in vivo): 4 patients; Dose-limiting toxicities ([12]; in vivo): dysarthria, muscle weakness, and peripheral neuropathy; patients discontinued due to musculoskeletal disorders ([12]; in vivo): 2 patients; patients with at least one AE of any grade ([12]; in vivo): 57 (100%) patients (%); deaths deemed related ([12]; n=8 deaths): none; patients with visual abnormalities first reported during Cycle 1 ([12]; of 19): 10 patients; patients with Grade 3 musculoskeletal events ([12]; of 22): 13 patients; patients with musculoskeletal disorders during Cycle 1 ([12]; of 22): 14 patients; patients with Grade 3 AESI possibly or probably related ([12]; of 27 additional patients at 150 mg BID): 18 patients; maximum tolerated dose (MTD) ([12]; tablets, twice daily (BID)): 150 mg; patients with nervous system disorders ([13]; high Cmax subgroup): 13 patients; patients with nervous system disorders ([13]; low Cmax subgroup): 7 patients; patients with nervous system disorders ([13]; middle Cmax subgroup): 5 patients; efficacy in mouse model [14]: effective; patients with significant (>50%) inhibition of phosphorylation of CRKL and/or STAT5 [15]: 20 patients

Which “effectiveness against the T315I mutation” value [16] does the source give for Cc1ccc(C(=O)Nc2ccc(CN3CCN(C)CC3)c(C(F)(F)F)c2)cc1C#Cc1cnc2cccnn12 [ponatinib] here?
Its value is “effective”.

Which “effectiveness against the T315I BCR-ABL1 mutation” value [16] does the source give for COc1cc(Nc2c(C#N)cnc3cc(OCCCN4CCN(C)CC4)c(OC)cc23)c(Cl)cc1Cl [bosutinib] here?
Its value is “not effective”.

For Cc1cn(-c2cc(NC(=O)c3ccc(C)c(Nc4nccc(-c5cccnc5)n4)c3)cc(C(F)(F)F)c2)cn1 [nilotinib], which “effectiveness against the T315I BCR-ABL1 mutation” value [16] is on record?
Its value is “not effective”.

Source: publication PMC5394958 (Haematologica, 2016)
